Consider 18 compounds from ChEMBL document CHEMBL1649468, “AAC(6')-Iaf, a novel aminoglycoside 6'-N-acetyltransferase from multidrug-resistant Pseudomonas aeruginosa clinical isolates” (2009).

In test [1] the test system is Pseudomonas aeruginosa. Nature of the test: Antimicrobial activity against Pseudomonas aeruginosa isolate IMCJ798 by microdilution method. In kind it is functional. The procedure, abridged:
(§1)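 Broth microdilution MIC following CLSI-recommended protocols, tested on multidrug-resistant clinical P. aeruginosa isolates against a panel of individual aminoglycosides. MIC reported in μg/ml.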

Test [2] relates to Pseudomonas aeruginosa. The test can be described thus: Antimicrobial activity against multidrug resistant Pseudomonas aeruginosa by microdilution method. Format: functional.
The subject of test [3] is Escherichia coli. Nature of the test: Antimicrobial activity against Escherichia coli JM109 transformant harboring pSTV28 plasmid expressing aac(6')-Iaf (TTG-ATG) mutant gene by microdilution method. In kind it is functional. In a few lines:
(§2)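 Broth microdilution MICs followed CLSI protocols. The test strains were E. coli JM109 carrying the vector pSTV28 alone or pSTV28 bearing aac(6′)-Iaf (wild type or TTG→ATG start codon). Each strain was tested in Mueller-Hinton broth containing chloramphenicol (30 μg/ml) plus serial dilutions of individual aminoglycosides. MICs are reported in μg/ml.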

In test [4] the test system is Pseudomonas aeruginosa. The test can be described thus: Antimicrobial activity against multidrug resistant Pseudomonas aeruginosa isolate IMCJ2S1 by microdilution method. Format: functional.
The test system of test [5] is Escherichia coli. The test can be described thus: Antimicrobial activity against Escherichia coli JM109 transformant harboring pSTV28 plasmid expressing aac(6')-Iaf wild type gene by microdilution method. In kind it is functional. In a few lines:
as §2

For test [6], the system named is Pseudomonas aeruginosa. Nature of the test: Antimicrobial activity against Pseudomonas aeruginosa isolate IMCJ799 by microdilution method. In kind it is functional. The procedure, abridged: as §1
Test [7] concerns Pseudomonas aeruginosa. The test can be described thus: Antimicrobial activity against rifampin-resistant Pseudomonas aeruginosa ATCC 27853 by microdilution method. Format: functional.
Test [8] has as its system Escherichia coli. Nature of the test: Antimicrobial activity against Escherichia coli JM109 transformant harboring pSTV28 plasmid by microdilution method.
Test [9] concerns Pseudomonas aeruginosa. Nature of the test: Antimicrobial activity against Pseudomonas aeruginosa isolate IMCJ798 by microdilution method in presence of beta-lactamase inhibitor Tazobactam. Format: functional.
In test [10] the test system is Pseudomonas aeruginosa. The test can be described thus: Antimicrobial activity against Pseudomonas aeruginosa isolate IMCJ799 by microdilution method in presence of beta-lactamase inhibitor Tazobactam. In kind it is functional.
The test system of test [11] is Pseudomonas aeruginosa. The test can be described thus: Antimicrobial activity against multidrug resistant Pseudomonas aeruginosa isolate IMCJ2S1 by microdilution method in presence of beta-lactamase inhibitor Tazobactam. In kind it is functional.
The subject of test [12] is Pseudomonas aeruginosa. Nature of the test: Antimicrobial activity against rifampin-resistant Pseudomonas aeruginosa ATCC 27853 by microdilution method in presence of beta-lactamase inhibitor Tazobactam. Format: functional.

≈ marks a conversion by molar mass, not a printed value. A value given as a limit tells only on which side of the number the result lay.

As to `NCC[C@H](O)C(=O)N[C@@H]1C[C@H](N)[C@@H](O[C@H]2O[C@H](CN)[C@@H](O)[C@H](O)[C@H]2O)[C@H](O)[C@H]1O[C@H]1O[C@H](CO)[C@@H](O)[C@H](N)[C@H]1O` [AMIKACIN], the MIC is 128 µg/mL (≈ 219 µM) with Pseudomonas aeruginosa [1]; at least 32 µg/mL in the test with Pseudomonas aeruginosa [2]; 32 µg/mL (≈ 54.6 µM) against Escherichia coli [3]; 128 µg/mL (≈ 219 µM) in the test on Pseudomonas aeruginosa [4]; 16 µg/mL (≈ 27.3 µM) in the test on Escherichia coli [5]; 128 µg/mL (≈ 219 µM) with Pseudomonas aeruginosa [6]. Moreover, the MIC amounted to 2 µg/mL (≈ 3.42 µM) in the test with Pseudomonas aeruginosa [7] and 1 µg/mL (≈ 1.71 µM) with Escherichia coli [8].
For the compound `NCC[C@H](O)C(=O)N[C@@H]1C[C@H](N)[C@@H](O[C@H]2O[C@H](CN)CC[C@H]2N)[C@H](O)[C@H]1O[C@H]1O[C@H](CO)[C@@H](O)[C@H](N)[C@H]1O` [ARBEKACIN], the MIC in the test with Pseudomonas aeruginosa [1] was 8 µg/mL (≈ 14.5 µM); against Escherichia coli [3], 4 µg/mL (≈ 7.24 µM); against Pseudomonas aeruginosa [4] it was 2 µg/mL (≈ 3.62 µM); against Escherichia coli [5] it was 4 µg/mL (≈ 7.24 µM); against Pseudomonas aeruginosa [6] it was 16 µg/mL (≈ 29 µM); against Pseudomonas aeruginosa [7], below 0.5 µg/mL. The lowest concentration to inhibit growth against Escherichia coli [8] (MIC) was 2 µg/mL (≈ 3.62 µM).
As to `C[C@H]1[C@H](NC(=O)/C(=N\OC(C)(C)C(=O)O)c2csc(N)n2)C(=O)N1S(=O)(=O)O` [AZTREONAM], the MIC is 64 µg/mL (≈ 147 µM) in the test on Pseudomonas aeruginosa [1], 128 µg/mL (≈ 294 µM) in the test on Pseudomonas aeruginosa [4], 64 µg/mL (≈ 147 µM) against Pseudomonas aeruginosa [6] and 2 µg/mL (≈ 4.59 µM) against Pseudomonas aeruginosa [7].
For `CC(C)(O/N=C(\C(=O)N[C@@H]1C(=O)N2C(C(=O)[O-])=C(C[n+]3ccccc3)CS[C@H]12)c1csc(N)n1)C(=O)O` [CEFTAZIDIME], the minimal inhibitory concentration (MIC) against Pseudomonas aeruginosa [1] was 512 µg/mL (≈ 937 µM); against Pseudomonas aeruginosa [4], 512 µg/mL (≈ 937 µM); against Pseudomonas aeruginosa [6], 512 µg/mL (≈ 937 µM); in the test on Pseudomonas aeruginosa [7], below 1 µg/mL.
As to `NC[C@@H]1CC[C@@H](N)[C@@H](O[C@H]2[C@H](O)[C@@H](O[C@H]3O[C@H](CO)[C@@H](O)[C@H](N)[C@H]3O)[C@H](N)C[C@@H]2N)O1` [DIBEKACIN], the MIC is above 128 µg/mL against Pseudomonas aeruginosa [1]; 32 µg/mL (≈ 70.9 µM) with Escherichia coli [3]; 16 µg/mL (≈ 35.4 µM) with Escherichia coli [5]; above 128 µg/mL in the test with Pseudomonas aeruginosa [6]; 1 µg/mL (≈ 2.21 µM) against Escherichia coli [8].
For the compound `NC[C@@H]1O[C@H](O[C@H]2[C@@H](O)[C@H](O[C@@H]3[C@@H](O)[C@H](N)C[C@H](N)[C@H]3O[C@H]3O[C@H](CN)[C@@H](O)[C@H](O)[C@H]3N)O[C@@H]2CO)[C@H](N)[C@@H](O)[C@@H]1O` [FRAMYCETIN], the minimum inhibitory concentration (MIC) in the test on Pseudomonas aeruginosa [1] came out at 8 µg/mL (≈ 13 µM); against Escherichia coli [3], 4 µg/mL (≈ 6.51 µM); in the test with Escherichia coli [5], 4 µg/mL (≈ 6.51 µM); in the test with Pseudomonas aeruginosa [6], 8 µg/mL (≈ 13 µM); in the test on Escherichia coli [8], 2 µg/mL (≈ 3.25 µM).
Turning to `C[C@@H](O)[C@H]1C(=O)N2C(C(=O)O)=C(SCCNC=N)C[C@H]12` [IMIPENEM ANHYDROUS], the MIC with Pseudomonas aeruginosa [1] came out at 128 µg/mL (≈ 428 µM); against Pseudomonas aeruginosa [4], 128 µg/mL (≈ 428 µM); against Pseudomonas aeruginosa [6], 128 µg/mL (≈ 428 µM); against Pseudomonas aeruginosa [7] it was 4 µg/mL (≈ 13.4 µM).
Take `CN[C@@H]1[C@@H](O)C(O[C@@H]2[C@@H](O)[C@H](OC3O[C@H](CN)[C@@H](O)[C@H](O)[C@H]3O)[C@@H](N)C[C@H]2NC(=O)[C@@H](O)CN)OC[C@]1(C)O` (some centres undefined) [ISOPAMICIN]: the MIC is above 128 µg/mL in the test with Pseudomonas aeruginosa [1]; 16 µg/mL (≈ 28.1 µM) with Escherichia coli [3]; 4 µg/mL (≈ 7.02 µM) against Escherichia coli [5]; above 128 µg/mL with Pseudomonas aeruginosa [6]; 1 µg/mL (≈ 1.76 µM) in the test with Escherichia coli [8].
For the compound `NC[C@H]1O[C@H](O[C@H]2[C@H](O)[C@@H](O[C@H]3O[C@H](CO)[C@@H](O)[C@H](N)[C@H]3O)[C@H](N)C[C@@H]2N)[C@H](O)[C@@H](O)[C@@H]1O` [KANAMYCIN], the MIC in the test with Pseudomonas aeruginosa [1] is above 128 µg/mL; in the test with Escherichia coli [3] it was 128 µg/mL (≈ 264 µM); in the test with Escherichia coli [5], 64 µg/mL (≈ 132 µM); with Pseudomonas aeruginosa [6] it was above 128 µg/mL; against Escherichia coli [8] it was 2 µg/mL (≈ 4.13 µM).
In the case of `C[C@@H](O)[C@H]1C(=O)N2C(C(=O)O)=C(S[C@@H]3CN[C@H](C(=O)N(C)C)C3)[C@H](C)[C@H]12` [MEROPENEM], the MIC in the test on Pseudomonas aeruginosa [1] was above 512 µg/mL; in the test with Pseudomonas aeruginosa [2], at least 16 µg/mL; in the test on Pseudomonas aeruginosa [4], 512 µg/mL (≈ 1340 µM); in the test on Pseudomonas aeruginosa [6], above 512 µg/mL; with Pseudomonas aeruginosa [7], 1 µg/mL (≈ 2.61 µM).
In the case of `CCN[C@@H]1C[C@H](N)[C@@H](O[C@H]2OC(CN)=CC[C@H]2N)[C@H](O)[C@H]1O[C@H]1OC[C@](C)(O)[C@H](NC)[C@H]1O` [NETILMICIN], the MIC was above 128 µg/mL against Pseudomonas aeruginosa [1]; 8 µg/mL (≈ 16.8 µM) in the test on Escherichia coli [3]; 8 µg/mL (≈ 16.8 µM) with Escherichia coli [5]; above 128 µg/mL in the test with Pseudomonas aeruginosa [6]; 0.5 µg/mL (≈ 1.05 µM) with Escherichia coli [8].
Take `CC1COc2c(N3CCN(C)CC3)c(F)cc3c(=O)c(C(=O)O)cn1c23` (centres undefined) [OFLOXACIN]: the MIC against Pseudomonas aeruginosa [1] was above 128 µg/mL; in the test with Pseudomonas aeruginosa [2], at least 4 µg/mL; with Pseudomonas aeruginosa [6], above 128 µg/mL; with Pseudomonas aeruginosa [7], below 0.5 µg/mL.
With `CCN1CCN(C(=O)N[C@@H](C(=O)N[C@@H]2C(=O)N3[C@@H]2SC(C)(C)[C@@H]3C(=O)O)c2ccccc2)C(=O)C1=O` [PIPERACILLIN], the MIC was 256 µg/mL (≈ 495 µM) in the test on Pseudomonas aeruginosa [1], 256 µg/mL (≈ 495 µM) in the test with Pseudomonas aeruginosa [4], 256 µg/mL (≈ 495 µM) in the test with Pseudomonas aeruginosa [6] and below 4 µg/mL in the test on Pseudomonas aeruginosa [7].
Consider `CN[C@@H]1[C@@H](O)[C@@H](O[C@@H]2[C@@H](O)[C@H](O[C@H]3OC(CN)=CC[C@H]3N)[C@@H](N)C[C@H]2N)OC[C@]1(C)O` [SISOMICIN], for which the MIC worked out at 32 µg/mL (≈ 71.5 µM) in the test with Pseudomonas aeruginosa [1]; 2 µg/mL (≈ 4.47 µM) against Escherichia coli [3]; 1 µg/mL (≈ 2.23 µM) with Escherichia coli [5]; 32 µg/mL (≈ 71.5 µM) against Pseudomonas aeruginosa [6]; 0.5 µg/mL (≈ 1.12 µM) in the test on Escherichia coli [8].
On to `C[C@]1(Cn2ccnn2)[C@H](C(=O)O)N2C(=O)C[C@H]2S1(=O)=O` [TAZOBACTAM], for which the MIC in the test on Pseudomonas aeruginosa [9] was determined as 256 µg/mL; with Pseudomonas aeruginosa [10] it was 256 µg/mL; in the test on Pseudomonas aeruginosa [11], 256 µg/mL; in the test with Pseudomonas aeruginosa [12], 4 µg/mL.
Turning to `NC[C@H]1O[C@H](O[C@H]2[C@H](O)[C@@H](O[C@H]3O[C@H](CO)[C@@H](O)[C@H](N)[C@H]3O)[C@H](N)C[C@@H]2N)[C@H](N)C[C@@H]1O` [TOBRAMYCIN], the MIC in the test on Pseudomonas aeruginosa [1] amounted to 32 µg/mL (≈ 68.4 µM); against Escherichia coli [3] it was 4 µg/mL (≈ 8.56 µM); in the test on Escherichia coli [5], 4 µg/mL (≈ 8.56 µM); against Pseudomonas aeruginosa [6], 32 µg/mL (≈ 68.4 µM); with Escherichia coli [8], 0.125 µg/mL (≈ 0.267 µM).
Consider GENTAMICIN, for which the MIC against Pseudomonas aeruginosa [1] was 4 µg/mL; in the test with Escherichia coli [3], 1 µg/mL; in the test with Pseudomonas aeruginosa [4], 16 µg/mL; against Escherichia coli [5], 1 µg/mL; against Pseudomonas aeruginosa [6], 2 µg/mL; in the test on Pseudomonas aeruginosa [7] it was below 1 µg/mL.
For POLYMYXIN B, the MIC with Pseudomonas aeruginosa [1] came out at 4 µg/mL; in the test on Pseudomonas aeruginosa [4] it was 2 µg/mL; against Pseudomonas aeruginosa [6], 4 µg/mL; against Pseudomonas aeruginosa [7], 2 µg/mL.
